Source: PubChem BioAssay (several laboratories)
ALR H2O2 inh: inhibitors of human sulfhydryl oxidase ALR; purified ALR, DTT oxidation, H2O2 HRP-luminol luminescence; inhibition, % (no concentration beside the values); 290,000 compounds, 3.8% hits; AID 485317;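 active = mean replicate inhibition above about 79%, with every replicate also reaching it, limit read from the data; inconclusive = only one of the two criteria met; inactive = mean below limit and not every replicate reaching it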
Target sequence (P55789 whole entry, looked up): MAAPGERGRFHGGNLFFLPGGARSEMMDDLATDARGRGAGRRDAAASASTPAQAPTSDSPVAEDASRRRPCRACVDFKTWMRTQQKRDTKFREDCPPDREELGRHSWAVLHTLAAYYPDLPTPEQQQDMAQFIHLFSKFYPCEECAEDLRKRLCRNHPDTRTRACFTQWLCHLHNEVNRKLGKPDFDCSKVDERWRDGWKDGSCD
UCH37 DUB inh: human UCH37 deubiquitinating enzyme inhibition; Q9Y5K5; purified proteasome/UCH37, Ub-AMC cleavage fluorescence; inhibition, % (concentration not given with the values); 330,000 compounds, 0.33% hits;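 active = mean inhibition over replicate wells above about 20%, limit read from the data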;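 also: 0% = compound-free wells with enzyme and 100% = wells lacking proteasome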
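Signal – fluorescence, ex 355 nm, em 460 nm · System – Proteasome-bound UCH37 · Input – 0.15 nM proteasome as dispensed · Timing – 30 min preincubation with enzyme, 25 min cleavage at room temperature · Read-out basis – percent inhibition of cleavage signal versus uninhibited and no-proteasome wells · Medium – Tris-HCl pH 7.4 with ATP-MgCl2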
NLRP3 yeast inh: blocks the NALP3 inflammasome reconstituted in yeast; Yeast reconstituted NLRP3/ASC/caspase-1, beta-gal luminescence, 24 h; inhibition, % at 10 µM; 330,000 compounds, 0.39% hits;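 active = inhibition of 50% or more; inactive = inhibition below 50%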;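 also: plate controls were induced DMSO wells for no effect and uninduced yeast grown without galactose for full effect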
NALP1 inh: inhibitors of NALP1 inflammasome in yeast; S. cerevisiae NALP1/ASC/caspase-1 growth, X-gal OD620, 72 h; inhibition, % at 10 µM; 280,000 compounds, 0.61% hits; AID 2071; in the data active = inhibition mostly above about 24%, no sharp cut-off; inactive = mostly below about 32%
ATG4B inhibitor: blocks human ATG4B protease cleavage of LC3 substrate | ATG4B cleavage of LC3-PLA2, NBD-HPC fluorescence, 1 h | inhibition, % at 8.33 µM | 340,000 compounds, 0.51% hits; in the data active = inhibition above about 40%
Target sequence (Q9Y4P1 whole entry, looked up): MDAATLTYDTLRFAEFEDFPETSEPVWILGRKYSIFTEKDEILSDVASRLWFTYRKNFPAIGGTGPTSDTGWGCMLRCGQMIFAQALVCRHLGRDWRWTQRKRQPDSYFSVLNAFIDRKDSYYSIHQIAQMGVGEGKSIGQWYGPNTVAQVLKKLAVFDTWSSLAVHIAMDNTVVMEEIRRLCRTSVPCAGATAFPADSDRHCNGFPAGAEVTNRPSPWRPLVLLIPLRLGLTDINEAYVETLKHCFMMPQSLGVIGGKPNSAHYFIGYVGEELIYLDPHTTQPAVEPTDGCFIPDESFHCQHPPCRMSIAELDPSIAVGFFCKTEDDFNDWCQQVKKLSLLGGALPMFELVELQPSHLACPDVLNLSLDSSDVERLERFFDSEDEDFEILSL
Calb FLC: affects C. albicans growth with fluconazole; C. albicans CaCi-2 (fluconazole-resistant clinical isolate) + fluconazole, Alamar Blue growth, 48 h; growth inhibition, % (test concentration not listed); 300,000 compounds, 0.57% hits;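 active = growth inhibition above about 58% in most replicates, limit read from the data, passing the limit was not always enough; inconclusive = exactly half the replicates above a set limit; inactive = most replicates below a set limit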;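 also: all wells also contain fluconazole at 8 µg/ml as a sub-toxic cotreatment; 0% = median of DMSO wells and 100% = median of geldanamycin control wells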
Active calls of the source: *; i = inactive; ? = inconclusive; · = no result shown. Hits are enriched below; roughly 4.8% of the tested compounds scored in any of these assays.

SMILES | ALR H2O2 inh | UCH37 DUB inh | NLRP3 yeast inh | NALP1 inh | ATG4B inhibitor | Calb FLC
Cc1cc(NC(=O)CSc2nc3ccccc3s2)no1 | -9.1 | -3.4 | 16.5 | 11.4 | 2.2 | ·
Cc1cc(OCCCCCn2ccnc2)cc(C)c1Cl | · | 2.6 | 26.0 | 26.0* | -2.6 | 20.6
COc1cc(C=NNC(=O)Cn2cnc3ccccc3c2=O)ccc1O | · | 4.7 | · | · | · | ·
CN1c2ccccc2N(C)C1(C)c1ccccc1 | -15.8 | 7.4 | · | 21.6 | -7.8 | 122.1*
Nc1ccc2nc(SCC(=O)Nc3ccc(N4CCOCC4)c(Cl)c3)sc2c1 | 99.2* | 2.9 | -1.6 | 10.8 | -2.1 | -4.7
O=[N+]([O-])c1ccccc1C=NNC1=NCCCCC1 | · | 6.6 | · | · | · | ·
CCCCC(=O)NNC(=S)NC(=O)c1cccc([N+](=O)[O-])c1 | 98.0* | 3.5 | 7.5 | -6.8 | 0.6 | 16.0
Cc1nc(SCC(=O)c2ccc(Cl)cc2)c([N+](=O)[O-])[nH]1 | 98.7* | 6.7 | 2.6 | 7.7 | -3.8 | ?
C/C(=C/CCC(C)C1CCC2(C)C3CCC4C(C)(C)C(=O)CCC4(C)C3=CCC12C)C(=O)O (stereo not given) | · | · | · | 10.5 | · | -10.7
O=C(Nc1ccc2nc(-c3cccnc3)[nH]c2c1)C1CCCCC1 | 1.9 | -5.8 | -9.5 | 4.8 | -5.7 | 5.1
COc1cc(NC(C)CCc2ccccc2)cc(OC)c1OC (stereo not given) | 87.9* | -3.5 | 11.6 | 13.5 | 2.3 | 8.2
Cc1cc(N/C=C\c2nnnn2-c2ccccc2)no1 | -5.2 | 5.5 | 34.1 | -0.3 | 2.9 | -21.6
O=C(NN=Cc1cc(Br)cs1)C(O)c1ccccc1 (stereo not given) | · | 2.5 | · | · | · | ·
CC(=NOC(=O)c1c(-c2ccccc2Cl)noc1C)c1ccncc1 | · | 3.0 | · | · | · | ·
Oc1c(C(c2cccs2)N2CCC3(CC2)OCCO3)sc2ncnn12 (stereo not given) | -6.2 | 5.7 | 0.6 | -14.3 | -9.2 | 12.1
O=C(CSc1ccc(-c2ccccc2)nn1)c1cccs1 | 91.9* | 4.0 | -47.8 | 16.7 | -2.6 | 23.8
Cn1cccc1-c1cc(C(=O)NN=C/C=C/c2ccccc2)[nH]n1 | · | 6.3 | · | · | · | ·
COc1ccc(N2CCN(C(=O)CCS(=O)(=O)c3ccc(OC)cc3)CC2)cc1 | 79.5* | 5.8 | 14.3 | 3.5 | 1.6 | 8.3
Cc1ccc(-c2nc(Cl)nc3ccccc23)cc1 | -28.5 | -10.4 | 22.1 | 14.6 | 0.6 | 5.0
O=C(c1ccco1)N(Cc1ccc(Cl)cc1)Cc1ccco1 | 3.3 | 1.0 | -2.7 | -19.9 | 13.3 | -3.7
Cc1cc(NC(c2ccc(Cl)cc2)c2ccc3cccnc3c2O)no1 (stereo not given) | -0.1 | -0.1 | 10.2 | -3.6 | -5.6 | 101.3*
COc1ccc(SC[C@H](Cc2ccccc2)N2CC[C@@H](C(C)(C)C)CCC2=O)cc1 | 98.8* | 3.3 | 17.9 | · | 0.0 | ·
CC(=O)c1cccc(NC(=O)Nc2cccs2)c1 | 96.5* | 0.7 | 11.2 | 2.9 | 3.9 | -1.4
Cc1ccc(NC(=O)Nc2cccs2)cc1 | 98.1* | 5.0 | 12.7 | 0.8 | 7.0 | -6.4
CC(C(=O)NCc1ccccc1)N1C(=O)c2ccccc2C1=O (stereo not given) | 1.1 | 3.1 | 17.2 | 15.1 | -1.4 | 9.8
SMILES | ALR H2O2 inh | UCH37 DUB inh | NLRP3 yeast inh | NALP1 inh | ATG4B inhibitor | Calb FLC
Cc1ccccc1-c1nc2cc(N)ccc2o1 | -71.8 | -90.5 | 3.2 | 6.7 | -0.8 | -21.8
CCOc1ccc(-n2ccnc(SCC(=O)Nc3ccc(OC)cc3OC)c2=O)cc1 | · | -35.4 | 15.1 | · | 0.4 | 37.0
COc1ccc2c(c1)C(c1ccc(C)o1)=NNC(c1cccnc1)=N2 | · | 3.9 | -2.7 | 19.2 | 11.0 | 31.5
Cc1ccc(NC(=O)CS(=O)CC(=O)NCCCN(C)c2ccccc2)cc1 (stereo not given) | ? | 2.0 | -3.2 | -14.1 | -0.7 | -5.5
CCN1CCN(c2cc(C)c3cc(NC(=O)c4ccc5c(c4)OCO5)ccc3n2)CC1 | 84.4* | 5.6 | 20.2 | 32.0 | 1.7 | -7.5
C/C(=N\NC(=O)c1cc2ccccc2cc1O)c1cccs1 | · | · | 34.8 | -6.6 | 2.2 | 47.9
CN(C)c1ccc(C=NNc2cc(N3CCOCC3)nc(N3CCOCC3)n2)cc1 | · | -58.1 | · | · | · | ·
CCOC(=O)N1CCN(c2ccc(O)cc2)CC1 | 99.1* | 1.7 | -4.7 | -3.2 | -1.7 | -23.4
CCOC(=O)c1cnc2c(C(=O)OCC)cnn2c1N | 1.2 | -11.2 | 8.6 | 38.2* | -7.7 | 0.8
CCc1nc(Nc2ccc3c(c2)OCCO3)c2oc3ccccc3c2n1 | 5.3 | -56.4 | 10.5 | 33.8* | 1.0 | -8.5
CCOC(=O)c1sc(N2C(=O)C(O)=C(C(=O)c3ccco3)C2c2cccc([N+](=O)[O-])c2)nc1C (stereo not given) | 91.3* | -18.6 | · | 14.2 | 11.9 | 29.3
CC(C)CC(=O)NCc1ccc2[nH]c3c(c2c1)CCCC3 | 21.9 | 5.2 | 14.1 | 12.8 | -3.4 | 119.0*
COc1ccc(/C=N/NC(=O)C(=O)NCc2cccnc2)cc1 | 41.0 | · | 5.0 | -1.2 | 6.1 | -5.6
CCCC(=O)Nc1ccc(C(=O)/C=C/c2ccc(SC)cc2)cc1 | 6.1 | -3.6 | 9.3 | -0.2 | -2.9 | 4.5
Cc1cc(C)c2nc(NNC(=O)c3cc(-c4cccs4)nc4ccccc34)sc2c1 | 3.1 | -4.2 | 12.3 | 20.6 | -3.9 | 82.5*
O=C(CS(=O)c1ccc(C(F)(F)F)cc1[N+](=O)[O-])Oc1ccccc1 (stereo not given) | 98.6* | 7.8 | -19.0 | -23.7 | -11.1 | 0.7
CN1CCN(CC(=O)N2CCn3c4c(c5cc(C6CCCCC6)ccc53)CCCC42)CC1 (stereo not given) | -6.0 | · | 12.7 | 22.4 | -2.8 | 110.6*
COc1ccc(O[C@H]2C=C[C@@H](c3ccccc3)O[C@@H]2COC(=O)CCC(C)=NO[C@@H](C)CN2CCCCc3nc(C)c(C)cc32)cc1 | · | -4.1 | · | · | · | ·
O=C(NN=Cc1ccc(OC(F)F)cc1)c1ccc(CSc2nc3ccccc3[nH]2)cc1 | · | 2.2 | · | · | · | ·
Oc1ccc(-c2n[nH]c(C(F)(F)F)c2-c2ccccc2)c(O)c1 | 97.3* | 1.0 | 13.8 | -2.7 | 9.9 | -3.0
O=C(NN=Cc1ccc(OCCCF)cc1)c1ccc(C(F)(F)F)cc1 | · | 1.1 | · | · | · | ·
COc1cccc(/C=N/NC(=O)c2c(C)nc3ccc(Cl)cn23)c1O | · | · | 6.4 | 6.2 | -4.2 | 103.5*
COc1cccc(C2c3[nH]c4ccccc4c3CCN2CCCn2cccn2)c1 (stereo not given) | 21.6 | -0.7 | 15.8 | -0.2 | -8.9 | -19.3
CC1=NNC(=O)C1CC(=O)N/N=C/C(C)=C/c1ccccc1 (stereo not given) | 94.1* | · | -4.7 | -33.4 | -5.9 | -0.2
C(=N\Nc1nncc2ccccc12)/c1ccccn1 | -1.0 | · | 17.7 | 37.1* | -7.8 | -6.5
C=CCc1cccc(C=Nn2c(C)nnc2C)c1O | · | 4.2 | · | · | · | ·
CCOC(=O)c1nn(-c2ccc(C)c(C)c2)cc1O | 97.3* | -0.2 | 33.7 | 9.0 | 5.1 | 7.2
